Some results are limits rather than exact numbers.

Usually IC50 stands for the concentration at which inhibition is half-maximal. By inhibition is commonly meant the percentage by which the read-out fell short of the control.

A short description of test [1]: Antioxidant activity of compound assessed as trolox equivalent antioxidant capacity by ORAC-FL assay. Format: functional.
Test [2] addresses T1, Acetylcholinesterase (Rattus norvegicus, UniProt P37136).
T1 sequence (P37136 whole entry): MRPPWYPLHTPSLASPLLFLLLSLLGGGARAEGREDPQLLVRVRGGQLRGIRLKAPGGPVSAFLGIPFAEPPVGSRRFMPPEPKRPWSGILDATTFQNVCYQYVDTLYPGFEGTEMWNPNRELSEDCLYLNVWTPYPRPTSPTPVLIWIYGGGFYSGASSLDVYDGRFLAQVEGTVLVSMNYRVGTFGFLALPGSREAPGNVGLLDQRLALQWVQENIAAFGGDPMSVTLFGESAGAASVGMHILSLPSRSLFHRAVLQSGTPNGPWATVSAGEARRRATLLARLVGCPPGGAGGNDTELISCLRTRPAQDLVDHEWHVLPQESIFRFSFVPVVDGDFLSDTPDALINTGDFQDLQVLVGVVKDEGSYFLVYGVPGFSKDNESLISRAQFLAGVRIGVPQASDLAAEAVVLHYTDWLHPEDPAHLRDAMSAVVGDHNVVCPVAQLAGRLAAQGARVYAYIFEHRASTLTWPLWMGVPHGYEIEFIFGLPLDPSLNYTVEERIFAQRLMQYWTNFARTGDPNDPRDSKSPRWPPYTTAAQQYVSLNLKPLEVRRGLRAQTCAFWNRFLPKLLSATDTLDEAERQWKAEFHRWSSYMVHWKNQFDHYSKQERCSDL
As to the kind of experiment: Inhibition of rat cortex homogenate acetylcholinesterase by Ellman's method.

For a further test, the target named is Butyrylcholinesterase (Rattus norvegicus, UniProt Q9JKC1). The test can be described thus: Inhibition of rat serum BuChE by Ellman's method.
Chain of Butyrylcholinesterase (Q9JKC1 whole entry): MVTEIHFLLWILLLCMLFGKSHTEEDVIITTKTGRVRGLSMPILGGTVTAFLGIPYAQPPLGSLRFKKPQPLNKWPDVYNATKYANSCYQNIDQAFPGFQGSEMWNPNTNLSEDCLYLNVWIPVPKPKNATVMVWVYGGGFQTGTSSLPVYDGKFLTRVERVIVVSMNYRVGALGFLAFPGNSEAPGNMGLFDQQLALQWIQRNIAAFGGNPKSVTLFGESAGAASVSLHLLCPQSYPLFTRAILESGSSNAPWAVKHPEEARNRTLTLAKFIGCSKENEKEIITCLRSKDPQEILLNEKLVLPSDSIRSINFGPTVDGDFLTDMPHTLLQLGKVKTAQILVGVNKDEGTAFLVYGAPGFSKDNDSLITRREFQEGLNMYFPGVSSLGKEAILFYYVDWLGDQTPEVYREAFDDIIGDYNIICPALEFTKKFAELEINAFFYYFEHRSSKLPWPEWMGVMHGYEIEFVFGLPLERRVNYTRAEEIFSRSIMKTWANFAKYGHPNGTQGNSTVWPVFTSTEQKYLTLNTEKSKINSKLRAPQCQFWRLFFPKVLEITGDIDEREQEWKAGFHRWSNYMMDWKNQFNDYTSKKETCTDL
The target in test [3] is Acetylcholinesterase (Electrophorus electricus, UniProt O42275). The test can be described thus: Inhibition of electric eel AChE using acetylthiocholine iodide as substrate by Ellman's method. On the technique in general: In Ellman's method for cholinesterases, released thiocholine reacts with DTNB.
Chain of Acetylcholinesterase (Electrophorus electricus, UniProt O42275) (O42275 whole entry): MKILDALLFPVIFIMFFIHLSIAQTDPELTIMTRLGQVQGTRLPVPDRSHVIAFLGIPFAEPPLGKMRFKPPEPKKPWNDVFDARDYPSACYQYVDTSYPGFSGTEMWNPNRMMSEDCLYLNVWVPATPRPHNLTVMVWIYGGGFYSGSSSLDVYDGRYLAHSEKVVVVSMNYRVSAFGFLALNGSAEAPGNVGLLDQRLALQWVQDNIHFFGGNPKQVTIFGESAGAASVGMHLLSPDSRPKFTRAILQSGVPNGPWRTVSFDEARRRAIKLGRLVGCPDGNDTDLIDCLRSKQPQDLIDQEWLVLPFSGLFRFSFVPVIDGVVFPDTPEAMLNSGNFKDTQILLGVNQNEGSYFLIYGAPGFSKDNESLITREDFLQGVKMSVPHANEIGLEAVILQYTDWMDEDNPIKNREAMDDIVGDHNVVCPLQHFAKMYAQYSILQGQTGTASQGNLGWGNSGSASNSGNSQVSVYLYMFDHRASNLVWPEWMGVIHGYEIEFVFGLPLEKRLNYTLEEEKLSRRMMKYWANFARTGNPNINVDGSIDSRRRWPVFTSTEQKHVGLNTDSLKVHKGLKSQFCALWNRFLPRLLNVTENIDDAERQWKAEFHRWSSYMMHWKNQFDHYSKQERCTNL
The target of test [4] is T2, Amine oxidase [flavin-containing] B (Homo sapiens, UniProt P27338).
T2 sequence (P27338 whole entry): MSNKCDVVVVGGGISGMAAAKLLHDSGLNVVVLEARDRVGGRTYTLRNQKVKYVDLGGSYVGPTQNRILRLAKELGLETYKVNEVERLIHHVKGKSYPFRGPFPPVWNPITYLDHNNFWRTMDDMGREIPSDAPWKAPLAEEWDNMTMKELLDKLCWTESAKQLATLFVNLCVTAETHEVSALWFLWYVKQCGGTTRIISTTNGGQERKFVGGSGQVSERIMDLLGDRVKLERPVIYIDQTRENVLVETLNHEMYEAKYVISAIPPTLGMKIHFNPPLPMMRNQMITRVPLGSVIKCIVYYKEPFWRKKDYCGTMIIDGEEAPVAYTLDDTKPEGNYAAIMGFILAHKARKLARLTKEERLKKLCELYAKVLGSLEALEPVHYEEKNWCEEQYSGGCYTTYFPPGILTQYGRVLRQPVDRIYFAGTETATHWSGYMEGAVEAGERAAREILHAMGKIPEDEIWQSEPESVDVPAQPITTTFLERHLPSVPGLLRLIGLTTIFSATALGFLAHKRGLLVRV
The test can be described thus: Inhibition of human recombinant MAO-B by multimode plate reader assay.

The target of test [5] is T3, Amine oxidase [flavin-containing] A (Homo sapiens, UniProt P21397).
T3 sequence (P21397 whole entry): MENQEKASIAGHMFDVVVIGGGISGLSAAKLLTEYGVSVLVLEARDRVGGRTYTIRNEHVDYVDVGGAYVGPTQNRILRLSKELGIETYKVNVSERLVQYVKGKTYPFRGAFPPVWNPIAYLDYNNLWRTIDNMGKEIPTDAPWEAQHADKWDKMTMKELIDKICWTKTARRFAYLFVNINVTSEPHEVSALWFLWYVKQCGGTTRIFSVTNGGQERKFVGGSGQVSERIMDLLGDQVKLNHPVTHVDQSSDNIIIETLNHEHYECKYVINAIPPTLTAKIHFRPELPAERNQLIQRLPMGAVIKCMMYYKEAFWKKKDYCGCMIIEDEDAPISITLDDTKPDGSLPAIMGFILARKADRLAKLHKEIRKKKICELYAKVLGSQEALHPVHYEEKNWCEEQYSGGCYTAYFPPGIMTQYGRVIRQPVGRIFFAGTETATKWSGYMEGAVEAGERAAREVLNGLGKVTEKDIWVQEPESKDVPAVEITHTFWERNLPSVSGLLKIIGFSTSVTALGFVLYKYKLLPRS
As to the kind of experiment: Inhibition of human recombinant MAO-A by multimode plate reader assay.

A further test is filed under the species Homo sapiens. As to the kind of experiment: Selectivity index, ratio of IC50 for recombinant human MAO-A to IC50 for recombinant human MAO-B. The gist of the method: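 Selectivity index taken as IC50(hMAO-A)/IC50(hMAO-B). IC50 values are mean ± SEM from three experiments.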
In test [6] the target is Amyloid-beta precursor protein (Homo sapiens, UniProt P05067). The test can be described thus: Inhibition of self-induced amyloid beta (1 to 42) (unknown origin) aggregation at 25 uM by T-fluorescence assay relative to control. The gist of the method: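 Self-induced Aβ1-42 aggregation measured by ThT fluorescence, excitation 446 nm and emission 490 nm. Compound and Aβ1-42 each at 25 μM. Run in triplicate. Values are mean of three independent experiments.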
Chain of Amyloid-beta precursor protein (P05067 whole entry): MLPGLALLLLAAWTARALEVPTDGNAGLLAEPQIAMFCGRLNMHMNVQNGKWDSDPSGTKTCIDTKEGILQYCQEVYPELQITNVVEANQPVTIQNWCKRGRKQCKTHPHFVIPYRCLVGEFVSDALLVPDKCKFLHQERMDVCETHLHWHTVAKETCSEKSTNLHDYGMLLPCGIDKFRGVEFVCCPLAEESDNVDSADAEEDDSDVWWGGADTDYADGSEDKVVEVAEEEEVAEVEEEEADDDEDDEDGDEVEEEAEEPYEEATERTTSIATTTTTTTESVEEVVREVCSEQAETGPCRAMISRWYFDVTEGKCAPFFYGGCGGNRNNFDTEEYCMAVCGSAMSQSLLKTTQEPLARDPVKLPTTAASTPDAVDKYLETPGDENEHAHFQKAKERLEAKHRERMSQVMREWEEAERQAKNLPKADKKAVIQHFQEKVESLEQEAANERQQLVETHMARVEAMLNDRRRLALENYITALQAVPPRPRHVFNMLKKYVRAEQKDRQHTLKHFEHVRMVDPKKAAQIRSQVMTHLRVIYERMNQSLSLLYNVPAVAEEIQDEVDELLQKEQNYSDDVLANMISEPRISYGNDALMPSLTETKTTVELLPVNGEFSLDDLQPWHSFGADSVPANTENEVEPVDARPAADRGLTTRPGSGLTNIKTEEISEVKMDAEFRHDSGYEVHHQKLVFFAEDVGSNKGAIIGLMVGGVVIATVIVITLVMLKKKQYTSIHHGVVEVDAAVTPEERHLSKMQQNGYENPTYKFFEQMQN

As to `CCN(CCCOc1ccc(C(=O)/C=C/c2ccccc2)c(O)c1)Cc1ccccc1N(C)C`, in test [1], the Activity was 1.3. In addition, the concentration for half-maximal inhibition (IC50) against Acetylcholinesterase [2] was 0.31 µM; on Butyrylcholinesterase, greater than 500 µM; against Acetylcholinesterase [3], 2 µM; in test [4], 0.8 µM; in test [5], 67.8 µM. In addition, the Selectivity Index in the test listed under Homo sapiens was found to be 84.4. Moreover, in test [6], the inhibition came to 23%.
Take `CCN(CCCCOc1ccc(/C=C/C(=O)c2ccc(N(C)C)cc2O)cc1)Cc1ccccc1OC`: the Activity in test [1] was 1.6. For the same molecule, the 50% inhibitory concentration (IC50) on Acetylcholinesterase [2] is 0.71 µM; on Butyrylcholinesterase, greater than 500 µM; against Acetylcholinesterase [3] it was 1.63 µM; in test [4], 4.6 µM; in test [5], 9.2 µM. In the test listed under Homo sapiens, the Selectivity Index stood at 2. Moreover, in test [6], the inhibition came to 70.1%.
On to `CN(C)c1ccc(/C=C/C(=O)c2ccc(N(C)C)cc2O)cc1`, for which, in test [1], the Activity stood at 1.7. Besides, the IC50 at Acetylcholinesterase [2] was greater than 500 µM; against Butyrylcholinesterase, greater than 500 µM; against Acetylcholinesterase [3] it was greater than 500 µM; in test [4] it was 12.1 µM; in test [5] it was 47.9 µM. In addition, in the test filed under Homo sapiens, the Selectivity Index was found to be 4. Moreover, the inhibition in test [6] was 64.3%.
As for `CCN(CC)CCCOc1ccc(C(=O)/C=C/c2ccc(N(C)C)cc2)c(O)c1`, the Activity in test [1] turned out to be 1.2. Also, the IC50 was 2.25 µM against Acetylcholinesterase [2]; greater than 500 µM against Butyrylcholinesterase; 1.35 µM against Acetylcholinesterase [3]; 4.1 µM in test [4]; 47.1 µM in test [5]. For the same molecule, the Selectivity Index in the test listed under Homo sapiens was 11.5. In test [6], this molecule displayed an inhibition of 64.1%.
Take `COc1ccc(/C=C/C(=O)c2ccc(N(C)C)cc2O)cc1`: the Activity in test [1] came to 1.5. In addition, the 50% inhibitory concentration (IC50) on Acetylcholinesterase [2] is greater than 500 µM; against Butyrylcholinesterase it was greater than 500 µM; on Acetylcholinesterase [3], greater than 500 µM; in test [4], 13.3 µM; in test [5], 42.5 µM. Further, the Selectivity Index in the test listed under Homo sapiens is 3.2. In addition, the inhibition in test [6] was 36.1%.
In the case of `COc1ccc(C(=O)/C=C/c2ccc(N(C)C)cc2)c(O)c1`, in test [1], the Activity was 1.2. Further, the IC50 against Acetylcholinesterase [2] is greater than 500 µM; at Butyrylcholinesterase it was greater than 500 µM; against Acetylcholinesterase [3], greater than 500 µM; in test [4], 0.21 µM; in test [5], 7.62 µM. Further, the Selectivity Index in the test listed under Homo sapiens came out at 36.3. This molecule also yielded an inhibition in test [6] of 59.7%.
